# Laboratory results as given in ChEMBL document CHEMBL5058577, “EUbOPEN Chemogenomics Library 2 (Multiplex)” (2022).
# System: HEK-293T
# Assay: Multiplex assay against HEK293T
# Format: toxicity, cell-based
# Conditions: human
# Outline: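 Live cells carried four stains from seeding: Hoechst33342, BioTracker Green Microtubule Cytoskeleton Dye, MitoTracker Red and Annexin V Alexa Fluor 680. They were imaged on a CQ1 microscope at 37°C and 5% CO2 after compound addition. Using CellPathfinder machine-learning gating, cells were split into Hoechst high-intensity objects or normal cells, normal cells into healthy, pyknosed or fragmented nuclei, and pyknosed cells into mitotic or apoptotic; tubulin, mitochondrial-mass and membrane-permeability phenotypes are per cents of healthy-nucleus cells.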
# [1] = 12 h, 1 µM, compound concentration 1 uM, replicate 1
# [2] = 12 h, 1 µM, compound concentration 1 uM, replicate 2
# [3] = 12 h, 10 µM, compound concentration 10 uM, replicate 1
# [4] = 12 h, 10 µM, compound concentration 10 uM, replicate 2
# [5] = 24 h, 1 µM, compound concentration 1 uM, replicate 1
# [6] = 24 h, 1 µM, compound concentration 1 uM, replicate 2
# [7] = 24 h, 10 µM, compound concentration 10 uM, replicate 1
# [8] = 24 h, 10 µM, compound concentration 10 uM, replicate 2
# [9] = 48 h, 1 µM, compound concentration 1 uM, replicate 1
# [10] = 48 h, 1 µM, compound concentration 1 uM, replicate 2
# [11] = 48 h, 10 µM, compound concentration 10 uM, replicate 1
# [12] = 48 h, 10 µM, compound concentration 10 uM, replicate 2
structure (smiles),measurement,setting,value
"CCCn1c(=O)c2[nH]c(C3CCCC3)nc2n(CCC)c1=O [1,3-DIPROPYL-8-CYCLOPENTYLXANTHINE [DPCPX]]",Population Apoptotic (%),[1],35%
same,Population Fragmented Nuclei (%),[1],7%
same,Population Healthy Nuclei (%),[1],79%
same,Population Hoechst High Intensity Objects (%),[1],6%
same,Population Membrane Permeable-Phenotype (%),[1],0%
same,Population Mitochondria Different-Phenotype (%),[1],44%
same,Population Mitotic Cells (%),[1],64%
same,Population Normal (%),[1],93%
same,Population Pyknosed Nuclei (%),[1],12%
same,Population Tubulin-Different-Phenotype (%),[1],32%
same,Total Cell Count,[1],443
same,Population Apoptotic (%),[2],54%
same,Population Fragmented Nuclei (%),[2],3%
same,Population Healthy Nuclei (%),[2],81%
same,Population Hoechst High Intensity Objects (%),[2],3%
same,Population Mitochondria Different-Phenotype (%),[2],52%
same,Population Mitotic Cells (%),[2],45%
same,Population Normal (%),[2],96%
same,Population Pyknosed Nuclei (%),[2],14%
same,Population Tubulin-Different-Phenotype (%),[2],15%
same,Total Cell Count,[2],361
same,Population Apoptotic (%),[3],60%
same,Population Fragmented Nuclei (%),[3],12%
same,Population Healthy Nuclei (%),[3],68%
same,Population Hoechst High Intensity Objects (%),[3],5%
same,Population Membrane Permeable-Phenotype (%),[3],0%
same,Population Mitochondria Different-Phenotype (%),[3],58%
same,Population Mitotic Cells (%),[3],39%
same,Population Normal (%),[3],94%
same,Population Pyknosed Nuclei (%),[3],19%
same,Population Tubulin-Different-Phenotype (%),[3],51%
same,Total Cell Count,[3],295
same,Population Apoptotic (%),[4],54%
same,Population Fragmented Nuclei (%),[4],7%
same,Population Healthy Nuclei (%),[4],75%
same,Population Hoechst High Intensity Objects (%),[4],18%
same,Population Mitochondria Different-Phenotype (%),[4],68%
same,Population Mitotic Cells (%),[4],45%
same,Population Normal (%),[4],81%
same,Population Pyknosed Nuclei (%),[4],16%
same,Population Tubulin-Different-Phenotype (%),[4],45%
same,Total Cell Count,[4],337
same,Population Apoptotic (%),[5],26%
same,Population Fragmented Nuclei (%),[5],8%
same,Population Healthy Nuclei (%),[5],78%
same,Population Hoechst High Intensity Objects (%),[5],4%
same,Population Membrane Permeable-Phenotype (%),[5],1%
same,Population Mitochondria Different-Phenotype (%),[5],25%
same,Population Mitotic Cells (%),[5],73%
same,Population Normal (%),[5],95%
same,Population Pyknosed Nuclei (%),[5],13%
same,Population Tubulin-Different-Phenotype (%),[5],20%
same,Total Cell Count,[5],610
same,Population Apoptotic (%),[6],28%
same,Population Fragmented Nuclei (%),[6],7%
same,Population Healthy Nuclei (%),[6],82%
same,Population Hoechst High Intensity Objects (%),[6],3%
same,Population Membrane Permeable-Phenotype (%),[6],0%
same,Population Mitochondria Different-Phenotype (%),[6],45%
same,Population Mitotic Cells (%),[6],71%
same,Population Normal (%),[6],96%
same,Population Pyknosed Nuclei (%),[6],10%
same,Population Tubulin-Different-Phenotype (%),[6],19%
same,Total Cell Count,[6],403
same,Population Apoptotic (%),[7],50%
same,Population Fragmented Nuclei (%),[7],8%
same,Population Healthy Nuclei (%),[7],76%
same,Population Hoechst High Intensity Objects (%),[7],4%
same,Population Membrane Permeable-Phenotype (%),[7],0%
same,Population Mitochondria Different-Phenotype (%),[7],43%
same,Population Mitotic Cells (%),[7],50%
same,Population Normal (%),[7],95%
same,Population Pyknosed Nuclei (%),[7],14%
same,Population Tubulin-Different-Phenotype (%),[7],40%
same,Total Cell Count,[7],379
same,Population Apoptotic (%),[8],41%
same,Population Fragmented Nuclei (%),[8],7%
same,Population Healthy Nuclei (%),[8],79%
same,Population Hoechst High Intensity Objects (%),[8],15%
same,Population Mitochondria Different-Phenotype (%),[8],55%
same,Population Mitotic Cells (%),[8],58%
same,Population Normal (%),[8],84%
same,Population Pyknosed Nuclei (%),[8],13%
same,Population Tubulin-Different-Phenotype (%),[8],31%
same,Total Cell Count,[8],411
same,Population Apoptotic (%),[9],33%
same,Population Fragmented Nuclei (%),[9],11%
same,Population Healthy Nuclei (%),[9],81%
same,Population Hoechst High Intensity Objects (%),[9],1%
same,Population Membrane Permeable-Phenotype (%),[9],1%
same,Population Mitochondria Different-Phenotype (%),[9],17%
same,Population Mitotic Cells (%),[9],66%
same,Population Normal (%),[9],98%
same,Population Pyknosed Nuclei (%),[9],7%
same,Population Tubulin-Different-Phenotype (%),[9],17%
same,Total Cell Count,[9],957
same,Population Apoptotic (%),[10],39%
same,Population Fragmented Nuclei (%),[10],14%
same,Population Healthy Nuclei (%),[10],80%
same,Population Hoechst High Intensity Objects (%),[10],3%
same,Population Membrane Permeable-Phenotype (%),[10],0%
same,Population Mitochondria Different-Phenotype (%),[10],22%
same,Population Mitotic Cells (%),[10],60%
same,Population Normal (%),[10],96%
same,Population Pyknosed Nuclei (%),[10],5%
same,Population Tubulin-Different-Phenotype (%),[10],13%
same,Total Cell Count,[10],593
same,Population Apoptotic (%),[11],29%
same,Population Fragmented Nuclei (%),[11],14%
same,Population Healthy Nuclei (%),[11],76%
same,Population Hoechst High Intensity Objects (%),[11],3%
same,Population Membrane Permeable-Phenotype (%),[11],1%
same,Population Mitochondria Different-Phenotype (%),[11],37%
same,Population Mitotic Cells (%),[11],70%
same,Population Normal (%),[11],96%
same,Population Pyknosed Nuclei (%),[11],8%
same,Population Tubulin-Different-Phenotype (%),[11],30%
same,Total Cell Count,[11],511
same,Population Apoptotic (%),[12],45%
same,Population Healthy Nuclei (%),[12],75%
same,Population Hoechst High Intensity Objects (%),[12],7%
same,Population Membrane Permeable-Phenotype (%),[12],0%
same,Population Mitochondria Different-Phenotype (%),[12],36%
same,Population Mitotic Cells (%),[12],54%
same,Population Normal (%),[12],92%
same,Population Pyknosed Nuclei (%),[12],10%
same,Population Tubulin-Different-Phenotype (%),[12],23%
same,Total Cell Count,[12],516
